Here are results for six molecules from ChEMBL document CHEMBL1649535, “In vitro interactions between antifungals and immunosuppressive drugs against zygomycetes” (2009).

Holding throughout (assay type): functional
In experiment [1] the test system is Lichtheimia corymbifera. Put plainly: Antimicrobial activity against Mycocladus corymbiferus after 24 hrs by broth microdilution checkerboard procedure. In outline:
(§1)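 CLSI broth microdilution for filamentous fungi, adapted to checkerboard; 1–3 isolates per species. Final ranges: amphotericin B and azoles 0.004–2 μg/ml; cyclosporine 0.125–8 μg/ml; tacrolimus and rapamycin 0.06–4 μg/ml, with extra runs at 0.001–0.06 μg/ml. Incubated 24 h at 35°C and read spectrophotometrically. MIC is the lowest concentration giving 50% inhibition (amphotericin B alone: 90%). Most tests run in duplicate.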

Experiment [2] deals with Mucor circinelloides. Put plainly: Antimicrobial activity against Mucor circinelloides after 24 hrs by broth microdilution checkerboard procedure. A digest of the protocol:
as §1

Experiment [3] in a line: Antimicrobial activity against Rhizopus microsporus after 24 hrs by broth microdilution checkerboard procedure. A digest of the protocol: as §1
The subject of experiment [4] is Rhizomucor pusillus. Put plainly: Antimicrobial activity against Rhizomucor pusillus after 24 hrs by broth microdilution checkerboard procedure. A digest of the protocol:
as §1

The test system of experiment [5] is Rhizopus arrhizus. As to the kind of experiment: Antimicrobial activity against Rhizopus oryzae after 24 hrs by broth microdilution checkerboard procedure. In outline:
as §1

Some results are limits rather than exact numbers.

`C[C@@H]1[C@H](O)[C@@H](C)/C=C/C=C/C=C/C=C/C=C/C=C/C=C/[C@H](O[C@@H]2O[C@H](C)[C@@H](O)[C@H](N)[C@@H]2O)C[C@@H]2O[C@](O)(C[C@@H](O)C[C@@H](O)[C@H](O)CC[C@@H](O)C[C@@H](O)CC(=O)O[C@H]1C)C[C@H](O)[C@H]2C(=O)O` [AMPHOTERICIN B]: the MIC in experiment [1], in experiment [2], in experiment [3], in experiment [4] and in experiment [5] was 0.125 µg/mL in each case.

As for `CCC(C)n1ncn(-c2ccc(N3CCN(c4ccc(OCC5COC(Cn6cncn6)(c6ccc(Cl)cc6Cl)O5)cc4)CC3)cc2)c1=O` (centres undefined) [ITRACONAZOLE], the MIC in experiment [1], in experiment [2], in experiment [3], in experiment [4] and in experiment [5] was 0.62 µg/mL in each case.

As to `CC[C@@H]([C@H](C)O)n1ncn(-c2ccc(N3CCN(c4ccc(OC[C@@H]5CO[C@@](Cn6cncn6)(c6ccc(F)cc6F)C5)cc4)CC3)cc2)c1=O` [POSACONAZOLE], the MIC in experiment [1], in experiment [2], in experiment [3], in experiment [4] and in experiment [5] was 0.57 µg/mL each time.

As to `C[C@@H](c1nc(-c2ccc(C#N)cc2)cs1)[C@](O)(Cn1cncn1)c1ccc(F)cc1F` [RAVUCONAZOLE], the MIC in experiment [1], in experiment [2], in experiment [3], in experiment [4] and in experiment [5] was 0.44 µg/mL each time.

As for `CO[C@H]1C[C@@H]2CC[C@@H](C)[C@@](O)(O2)C(=O)C(=O)N2CCCC[C@H]2C(=O)O[C@H]([C@H](C)C[C@@H]2CC[C@@H](O)[C@H](OC)C2)CC(=O)[C@H](C)/C=C(\C)[C@@H](O)[C@@H](OC)C(=O)[C@H](C)C[C@H](C)/C=C/C=C/C=C/1C` [SIROLIMUS], the MIC was above 4 µg/mL in experiment [1], at most 0.25 µg/mL in experiment [2], at most 0.25 µg/mL in experiment [3] and above 4 µg/mL in experiment [4].

As for `C=CC[C@@H]1/C=C(\C)C[C@H](C)C[C@H](OC)[C@H]2O[C@@](O)(C(=O)C(=O)N3CCCC[C@H]3C(=O)O[C@H](/C(C)=C/[C@@H]3CC[C@@H](O)[C@H](OC)C3)[C@H](C)[C@@H](O)CC1=O)[C@H](C)C[C@@H]2OC` [TACROLIMUS ANHYDROUS], the MIC in experiment [1] was at most 0.5 µg/mL; in experiment [2] it was at most 0.5 µg/mL; in experiment [3], above 4 µg/mL; in experiment [4] it was above 4 µg/mL; in experiment [5] it was at most 0.5 µg/mL.
